Data on seven compounds can be found in ChEMBL document CHEMBL4316631, “Anti-inflammatory Potential of Saponins from Aster tataricus via NF-κB/MAPK Activation” (J Nat Prod, 2019).

The term IC50 denotes the concentration at which inhibition is half-maximal. The term inhibition denotes the relative decrease from the control value, in per cent.

The test system of data set [1] is RAW264.7. The experiment in a line: Anti-inflammatory activity in mouse RAW264.7 cells assessed as inhibition of LPS-induced nitric oxide production preincubated for 30 mins followed by LPS-stimulation and measured after 24 hrs by Griess assay. The data set is classed as functional, cell-based. The procedure, abridged:
(§1)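 RAW 264.7 macrophages stimulated with LPS; NO release quantified. Single-point screen at 50 μM; IC50 derived by nonlinear regression of sigmoidal dose–response curve, reported with 95% confidence intervals. Dexamethasone as positive control.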

Data set [2] concerns RAW264.7. The experiment in a line: Cytotoxicity against mouse RAW264.7 cells assessed as reduction in cell viability at >50 uM measured after 24 hrs by MTT assay. The data set is classed as cell-based. To be noted: raw264.7, 24 h. A general note: Tetrazolium assays rely on reduction of a dye to a coloured formazan, in cell work by metabolically active cells.
Data set [3] has as its system RAW264.7. Description: Anti-inflammatory activity in mouse RAW264.7 cells assessed as inhibition of LPS-induced nitric oxide production at 50 uM preincubated for 30 mins followed by LPS-stimulation and measured after 24 hrs by Griess assay relative to control. The data set is classed as functional. The essentials: as §1
For orientation: Nitrite, measured by Griess reagent, commonly stands in for NO production.

On to `CC1(C)CC[C@]2(C(=O)O)[C@H](O)C[C@]3(C)C(=CC[C@@H]4[C@@]5(C)C[C@H](O)[C@H](O[C@@H]6O[C@H](CO[C@@H]7OC[C@H](O)[C@H](O)[C@H]7O)[C@@H](O)[C@H](O)[C@H]6O)C(C)(C)[C@@H]5CC[C@]43C)[C@@H]2C1`, for which, in the data set on RAW264.7 [1], the IC50 was above 50 µM. Further, the Activity entry with RAW264.7 [2] is listed as “Non-Toxic”. The like results for `CC1(C)CC[C@]2(C(=O)O[C@@H]3OC[C@@H](O)[C@H](O)[C@H]3O)[C@H](O)C[C@]3(C)C(=CC[C@@H]4[C@@]5(C)C[C@H](O)[C@H](O[C@@H]6O[C@H](CO[C@@H]7OC[C@H](O)[C@H](O)[C@H]7O)[C@@H](O)[C@H](O)[C@H]6O)C(C)(C)[C@@H]5CC[C@]43C)[C@@H]2C1` were, in that order, above 50 µM and “Non-Toxic”. For the compound `C[C@@H]1O[C@@H](O[C@H]2[C@H](OC(=O)[C@]34CCC(C)(C)C[C@H]3C3=CC[C@@H]5[C@@]6(C)CC[C@H](O[C@@H]7O[C@H](CO[C@@H]8OC[C@H](O)[C@H](O)[C@H]8O)[C@@H](O)[C@H](O)[C@H]7O)C(C)(C)[C@@H]6CC[C@@]5(C)[C@]3(C)C[C@H]4O)OC[C@@H](O)[C@@H]2O)[C@H](O)[C@H](O)[C@H]1O[C@@H]1OC[C@H](O)[C@H](O[C@@H]2OC[C@@H](O)[C@H](O)[C@H]2O)[C@H]1O`, in the data set with RAW264.7 [1], the IC50 amounted to 2.1 µM. Besides, in the data set on RAW264.7 [3], the inhibition at 50 µM was above 50%.

Consider `C[C@@H]1O[C@@H](O[C@@H]2[C@@H](O[C@@H]3O[C@@H](C)[C@H](O[C@@H]4OC[C@@H](O)[C@H](O)[C@H]4O)[C@@H](O[C@@H]4OC[C@](O)(CO)[C@H]4O)[C@H]3O)[C@H](OC(=O)[C@]34CCC(C)(C)C[C@H]3C3=CC[C@@H]5[C@@]6(C)C[C@H](O)[C@H](O[C@@H]7O[C@H](CO[C@@H]8OC[C@H](O)[C@H](O)[C@H]8O)[C@@H](O)[C@H](O)[C@H]7O)C(C)(C)[C@@H]6CC[C@@]5(C)[C@]3(C)CC4)OC[C@H]2O)[C@H](O)[C@H](O)[C@H]1O`, for which the IC50 with RAW264.7 [1] is 42.1 µM. Further, the inhibition at 50 µM in the data set with RAW264.7 [3] is above 50%. As to `C[C@@H]1O[C@@H](O[C@@H]2[C@@H](O)[C@H](O[C@@H]3[C@@H](O[C@@H]4OC[C@](O)(CO)[C@H]4O)[C@@H](O)[C@H](O[C@H]4[C@H](OC(=O)[C@]56CCC(C)(C)C[C@H]5C5=CC[C@@H]7[C@@]8(C)C[C@H](O)[C@H](O[C@@H]9O[C@H](CO[C@@H]%10OC[C@H](O)[C@H](O)[C@H]%10O)[C@@H](O)[C@H](O)[C@H]9O)C(C)(C)[C@@H]8CC[C@@]7(C)[C@]5(C)C[C@H]6O)OC[C@@H](O)[C@@H]4O)O[C@H]3C)OC[C@@H]2O)[C@H](O)[C@H](O)[C@H]1O`, in the data set with RAW264.7 [1], the IC50 came to 2.7 µM. Also, the inhibition at 50 µM in the data set on RAW264.7 [3] is above 50%.

Consider `C[C@@H]1O[C@@H](O[C@H]2[C@H](OC(=O)[C@]34CCC(C)(C)C[C@H]3C3=CC[C@@H]5[C@@]6(C)C[C@H](O)[C@H](O[C@@H]7O[C@H](CO[C@@H]8OC[C@H](O)[C@H](O)[C@H]8O)[C@@H](O)[C@H](O)[C@H]7O)C(C)(C)[C@@H]6CC[C@@]5(C)[C@]3(C)CC4)OC[C@@H](O)[C@@H]2O)[C@H](O)[C@H](O[C@@H]2OC[C@](O)(CO)[C@H]2O)[C@H]1O[C@@H]1OC[C@@H](O)[C@H](O)[C@H]1O`, for which the IC50 in the data set on RAW264.7 [1] is above 50 µM. Also, in the data set on RAW264.7 [2], the Activity entry was “Non-Toxic”. As for `C[C@@H]1C[C@H]2[C@@H]3CCC4=CC(=O)C=C[C@]4(C)[C@@]3(F)[C@@H](O)C[C@]2(C)[C@@]1(O)C(=O)CO` [DEXAMETHASONE], the half-inhibitory concentration (IC50) in the data set on RAW264.7 [1] was determined as 0.01 µM.
